Test results from ChEMBL document CHEMBL1122003, “Preparation and antiinflammatory activity of 2- and 4-pyridones” (J Med Chem, 1982).
Values joined by “and” are separate entries in the source; they are usually repeats but may differ in a detail not shown here. Equal entries are not always repeated.

Key:
[1] = (§1) Lethal dose of compound was determined in mice by standard multidimensional observational assay; type: toxicity, organism-based; conditions: mouse, in vivo
Summary of the method: (§2)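 Approximate LD50 in mice, estimated from a standard multidimensional observational assay and calculated by the Litchfield–Wilcoxon method.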

[2] = system: Rattus norvegicus; assay: Effective dose of compound that reduce edema by at least 25% in 50% of animals; type: functional
Summary of the method: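 Rats, fasted 2 h, water ad libitum; compound given orally in 0.25% methylcellulose, controls vehicle only, at several doses below the 200 mg/kg screen. Carrageenan (1% sterile, 0.05 cm³) injected into left hind foot pad 1 h later. Paw volume measured at 3 h.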

[3] = system: Rattus norvegicus; assay: Percent reduction of edema was measured after oral administration at 200 mg/kg using carrageenan-induced pedal edema assay; type: functional
Summary of the method: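 Rats fasted 2 h; single oral 200 mg/kg in 0.25% methylcellulose, vehicle controls. Carrageenan (1% sterile, 0.05 cm³) injected into left hind foot pad 1 h after dosing. Paw volume measured at peak swelling, 3 h, by displacement apparatus; edema from differential paw volume, expressed as % reduction vs control.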

[4] = system: Rattus norvegicus; assay: Effective dose of compound that reduce edema in adrenolectomized rats by at least 25% in 50% of animals; type: functional
Summary of the method: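 Rats adrenalectomized several days before assay; otherwise as the intact-rat test: fasted 2 h, oral dosing in 0.25% methylcellulose at several doses, carrageenan (1%, 0.05 cm³) into left hind foot pad 1 h later, paw volume at 3 h.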

[5] = organism: Mus musculus; assay: as §1; type: toxicity, organism-based; conditions: in vivo; summary of the method: as §2
[6] = Rattus norvegicus, read-out: ED50

Compound	LD50 [1] [mg/kg]	ED50 [2, 6] [mg/kg]	Reduction ([3]; 200 mg/kg)	ED50 [4] [mg/kg]	Reduction [3] [%]	LD50 [5] [mg/kg]	ED50 [2] [mg/kg]
Cc1ccccc1NC(=O)c1c(C)n(-c2ccccc2C)c(C)cc1=O	562	80	17% and 49%	84.8			
COc1ccc(OC)c(NC(=O)c2c(C)n(-c3cc(OC)ccc3OC)c(C)cc2=O)c1	562				0		
COc1ccccc1NC(=O)c1c(C)n(-c2ccccc2OC)c(C)cc1=O	562	28		200		300	
Cc1cc(=O)c(C(=O)Nc2ccccc2Cl)c(C)n1-c1ccccc1Cl	562		2% and 8%			562	
O=C(Nc1ccccc1)c1c(-c2ccccc2)n(-c2ccccc2)c(-c2ccccc2)cc1=O	562				0		
Cc1cc(=O)c(C(=O)Nc2ccc(Cl)cc2)c(C)n1-c1ccc(Cl)cc1			58% and 62%				
Cc1c(Br)c(=O)c(C(=O)Nc2ccccc2)c(C)n1-c1ccccc1	562				23		
Cc1cccc(C)c1NC(=O)c1c(C)n(-c2c(C)cccc2C)c(C)cc1=O			31% and 26%				
Cc1cccc(NC(=O)c2c(C)n(-c3cccc(C)c3C)c(C)cc2=O)c1C	562				0		
Cc1cc(=O)c(C(=O)Nc2ccccc2)c(C)n1-c1ccccc1	562	200	25% and 33%			562	>200
Cc1cc(C)c(NC(=O)c2c(C)n(-c3c(C)cc(C)cc3C)c(C)cc2=O)c(C)c1					53		
